Data as given in ChEMBL document CHEMBL1157458, “Exploring the substituent effects on a novel series of C1'-dimethyl-aryl Delta8-tetrahydrocannabinol analogs” (Bioorg Med Chem, 2008).
pEC50, pKi: −log10 of the molar value.

Experiments:
Cannabinoid receptor 1 = Cannabinoid receptor 1 (Homo sapiens, UniProt P21554); test: Displacement of [3H]CP-55940 from human CB1 receptor expressed in HEK293 cells; type: cell-based
Homo sapiens = species: Homo sapiens; test: Selectivity ratio of Ki for human CB1 receptor to Ki for human CB2 receptor
Cannabinoid receptor 2 = Cannabinoid receptor 2 (Homo sapiens, UniProt P34972); test: Displacement of [3H]CP-55940 from human CB2 receptor expressed in CHO-K1 cells; type: cell-based
[1] = Cytotoxicity against human U87 cells by side flank model relative to control; type: functional, U-87MG ATCC; conditions: U-87 MG
T98G = test: Cytotoxicity against human T98G cells assessed as cell death after 18 hrs; type: functional, cell-based
Outline: (§1)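 Glioma lines (U-87MG, T98G, LN-229, DBTRG-O5MG, primary MT310) plated at 70% confluency in 100 µl supplemented medium, left overnight at 37 °C to adhere. Cells were then exposed to escalating drug amounts for 18 h. Viability was measured by CCK-8 absorbance at 450 nm relative to untreated controls. Values are the mean of three data points per determination, three independent determinations.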

[2] = Cytotoxicity against human DBTRG-O5MG cells assessed as cell death after 18 hrs; type: functional, cell-based; outline: as §1
[3] = Cytotoxicity against human LN229 cells assessed as cell death after 18 hrs; type: functional, cell-based; conditions: LN-229, 18 h; outline: as §1
[4] = Cytotoxicity against human MT310 cells assessed as cell death after 18 hrs; type: functional, cell-based; outline: as §1
[5] = Cytotoxicity against human U87MG cells assessed as cell death after 18 hrs; type: functional, U-87MG ATCC; outline: as §1

Cannabinoid receptor 1, sequence (P21554 whole entry): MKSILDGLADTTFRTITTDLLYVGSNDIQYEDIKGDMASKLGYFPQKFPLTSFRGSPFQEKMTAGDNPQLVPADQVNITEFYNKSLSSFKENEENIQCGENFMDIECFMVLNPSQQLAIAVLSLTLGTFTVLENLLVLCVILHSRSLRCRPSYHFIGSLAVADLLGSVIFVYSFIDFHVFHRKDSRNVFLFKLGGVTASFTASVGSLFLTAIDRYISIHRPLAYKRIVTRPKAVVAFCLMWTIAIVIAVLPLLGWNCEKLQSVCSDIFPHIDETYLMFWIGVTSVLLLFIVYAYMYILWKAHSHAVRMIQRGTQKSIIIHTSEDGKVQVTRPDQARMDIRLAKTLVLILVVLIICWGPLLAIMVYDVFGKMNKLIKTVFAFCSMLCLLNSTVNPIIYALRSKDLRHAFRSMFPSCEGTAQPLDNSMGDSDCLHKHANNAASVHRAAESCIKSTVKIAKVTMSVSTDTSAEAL
Cannabinoid receptor 2, sequence (P34972 whole entry): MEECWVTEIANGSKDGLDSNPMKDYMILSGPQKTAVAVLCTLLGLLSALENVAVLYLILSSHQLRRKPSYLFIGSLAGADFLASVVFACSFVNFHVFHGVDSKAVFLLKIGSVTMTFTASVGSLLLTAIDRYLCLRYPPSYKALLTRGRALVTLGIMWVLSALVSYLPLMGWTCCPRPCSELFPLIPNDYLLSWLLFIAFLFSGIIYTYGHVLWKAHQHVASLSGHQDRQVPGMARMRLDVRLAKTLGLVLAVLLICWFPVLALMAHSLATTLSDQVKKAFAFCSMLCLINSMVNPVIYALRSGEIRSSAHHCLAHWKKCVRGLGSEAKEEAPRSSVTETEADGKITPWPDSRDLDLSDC

| SMILES | pKi (Cannabinoid receptor 1) | Ratio Ki (Homo sapiens) | pKi (Cannabinoid receptor 2) | pEC50 [1] | pEC50 (T98G) | pEC50 [2] | pEC50 [3] | pEC50 [4] | Activity [5] [%] |
| --- | --- | --- | --- | --- | --- | --- | --- | --- | --- |
| CC1=CC[C@@H]2[C@@H](C1)c1c(O)cc(C(C)(C)c3ccccc3C)cc1OC2(C)C | 7.46 | 3.23 | 7.97 | – | – | – | – | – | – |
| CC1=CC[C@@H]2[C@@H](C1)c1c(O)cc(C(C)(C)c3ccc(C(N)=O)cc3)cc1OC2(C)C | – | 1.01 | – | – | – | – | – | – | – |
| CCc1ccc(C(C)(C)c2cc(O)c3c(c2)OC(C)(C)[C@@H]2CC=C(C)C[C@@H]32)cc1 | 8.73 | 2.76 | 9.17 | 5.60 | 5.49 | 5.52 | 5.78 | 5.39 | – |
| CC1=CC[C@@H]2[C@@H](C1)c1c(O)cc(C(C)(C)c3ccccc3)cc1OC2(C)C | – | 13.5 | – | 5.51 | 5.33 | 5.64 | 5.58 | 5.37 | 75 |
| CC1=CC[C@@H]2[C@@H](C1)c1c(O)cc(C(C)(C)c3ccc(F)cc3)cc1OC2(C)C | 7.12 | 6.14 | 7.91 | 5.59 | 5.48 | 5.51 | 5.69 | 5.06 | – |
| CC1=CC[C@@H]2[C@@H](C1)c1c(O)cc(C(C)(C)c3cccc(Br)c3)cc1OC2(C)C | 8.80 | 2.94 | 9.27 | – | – | – | – | – | – |
| CC1=CC[C@@H]2[C@@H](C1)c1c(O)cc(C(C)(C)c3cccs3)cc1OC2(C)C | 8.97 | 4 | 9.57 | 5.74 | 5.66 | 5.57 | 5.69 | 5.39 | – |
| CC1=CC[C@@H]2[C@@H](C1)c1c(O)cc(C(C)(C)c3cccc(Cl)c3)cc1OC2(C)C | 8.55 | 0.79 | 8.45 | – | – | – | – | – | – |
| CC1=CC[C@@H]2[C@@H](C1)c1c(O)cc(C(C)(C)c3cc(C)cc(C)c3)cc1OC2(C)C | 7.96 | 1.48 | 8.13 | – | – | – | – | – | – |
| CC1=CC[C@@H]2[C@@H](C1)c1c(O)cc(C(C)(C)c3cccc(F)c3)cc1OC2(C)C | 8.28 | 5.84 | 9.05 | – | – | – | – | – | – |
| CC1=CC[C@@H]2[C@@H](C1)c1c(O)cc(C(C)(C)c3ccc(C)cc3)cc1OC2(C)C | 8.50 | 3.56 | 9.06 | – | – | – | – | – | – |
| CC1=CC[C@@H]2[C@@H](C1)c1c(O)cc(C(C)(C)c3ccc(C#N)cc3)cc1OC2(C)C | 8.03 | 3.66 | 8.60 | – | – | – | – | – | – |
| CCCc1ccc(C(C)(C)c2cc(O)c3c(c2)OC(C)(C)[C@@H]2CC=C(C)C[C@@H]32)cc1 | 8.75 | 0.23 | 8.11 | 5.50 | 5.44 | 5.45 | 5.61 | 5.19 | – |
| CC1=CC[C@@H]2[C@@H](C1)c1c(O)cc(C(C)(C)c3cccc(C#N)c3)cc1OC2(C)C | 8.57 | 2.98 | 9.04 | – | – | – | – | – | – |
| CC1=CC[C@@H]2[C@@H](C1)c1c(O)cc(C(C)(C)c3ccc(Br)cc3)cc1OC2(C)C | 8.30 | 3.26 | 8.81 | – | – | – | – | – | – |
| CC1=CC[C@@H]2[C@@H](C1)c1c(O)cc(C(C)(C)c3ccc(Cl)cc3)cc1OC2(C)C | 7.73 | 11.2 | 8.77 | 5.49 | 5.47 | 5.34 | 5.54 | 5.14 | – |
| CC1=CC[C@@H]2[C@@H](C1)c1c(O)cc(C(C)(C)c3cccc(C)c3)cc1OC2(C)C | 8.60 | 2.24 | 8.95 | – | – | – | – | – | – |
